Measured values as given in ChEMBL document CHEMBL1157789, “Design, synthesis and SAR of phenylamino-substituted 5,11-dihydro-dibenzo[a,d]cyclohepten-10-ones and 11H-dibenzo[b,f]oxepin-10-ones as p38 MAP kinase inhibitors” (Bioorg Med Chem Lett, 2010).
Activity calls are given as the source filed them. The rule behind the calls is not given here.

Tests used:
[1] = Inhibition of p38 assessed as rate of ATF-2 phosphorylation at 10 uM by immunosorbent non-radioactive enzyme assay
Method in brief: (§1)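 p38α MAP kinase ELISA-type (immunosorbent, non-radioactive) assay. Enzyme was incubated with ATP at 100 µM, ATF-2 as substrate, and test compound at 10^-5 to 10^-8 M. Activity was read as the rate of ATF-2 phosphorylation. SB203580 served as the reference inhibitor.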

[2] = molecular target: RAC-alpha serine/threonine-protein kinase (Homo sapiens) (UniProt P31749); assay: Inhibition of AKT1 at 10 uM
Chain of RAC-alpha serine/threonine-protein kinase (Homo sapiens) (P31749 whole entry): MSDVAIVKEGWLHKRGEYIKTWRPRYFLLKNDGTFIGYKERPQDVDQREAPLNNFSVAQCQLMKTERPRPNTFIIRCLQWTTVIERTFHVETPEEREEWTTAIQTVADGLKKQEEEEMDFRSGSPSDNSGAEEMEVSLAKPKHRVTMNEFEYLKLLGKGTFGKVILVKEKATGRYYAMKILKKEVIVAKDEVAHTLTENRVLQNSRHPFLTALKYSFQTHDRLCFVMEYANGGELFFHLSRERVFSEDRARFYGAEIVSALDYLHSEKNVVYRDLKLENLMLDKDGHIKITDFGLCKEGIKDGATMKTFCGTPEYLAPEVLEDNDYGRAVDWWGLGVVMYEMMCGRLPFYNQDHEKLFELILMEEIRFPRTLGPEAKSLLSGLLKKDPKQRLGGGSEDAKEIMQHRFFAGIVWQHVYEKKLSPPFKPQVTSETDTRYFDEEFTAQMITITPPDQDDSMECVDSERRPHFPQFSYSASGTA

[3] = molecular target: T1, NUAK family SNF1-like kinase 1 (Homo sapiens) (UniProt O60285); assay: Inhibition of ARK5 at 10 uM
T1 sequence (whole entry): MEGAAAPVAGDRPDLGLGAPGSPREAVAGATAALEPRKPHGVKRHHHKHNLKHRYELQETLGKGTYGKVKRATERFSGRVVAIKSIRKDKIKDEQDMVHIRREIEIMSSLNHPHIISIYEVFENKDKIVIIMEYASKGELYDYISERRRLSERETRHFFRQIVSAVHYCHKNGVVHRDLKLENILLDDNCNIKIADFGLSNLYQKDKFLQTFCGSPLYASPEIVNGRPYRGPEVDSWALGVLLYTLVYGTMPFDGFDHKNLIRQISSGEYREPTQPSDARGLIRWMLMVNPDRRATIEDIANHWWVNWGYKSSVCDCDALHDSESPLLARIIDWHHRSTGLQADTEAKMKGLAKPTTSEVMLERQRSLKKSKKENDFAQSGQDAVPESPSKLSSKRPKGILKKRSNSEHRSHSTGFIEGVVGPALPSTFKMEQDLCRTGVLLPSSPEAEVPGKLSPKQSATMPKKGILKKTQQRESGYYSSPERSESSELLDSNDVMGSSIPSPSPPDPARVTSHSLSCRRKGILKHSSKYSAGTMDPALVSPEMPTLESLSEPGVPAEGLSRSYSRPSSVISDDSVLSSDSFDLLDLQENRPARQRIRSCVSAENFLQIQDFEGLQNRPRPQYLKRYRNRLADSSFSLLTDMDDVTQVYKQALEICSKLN

[4] = molecular target: Aurora kinase B (Homo sapiens) (UniProt Q96GD4); assay: Inhibition of Aurora B at 10 uM
Chain of Aurora kinase B (Homo sapiens) (Q96GD4 whole entry): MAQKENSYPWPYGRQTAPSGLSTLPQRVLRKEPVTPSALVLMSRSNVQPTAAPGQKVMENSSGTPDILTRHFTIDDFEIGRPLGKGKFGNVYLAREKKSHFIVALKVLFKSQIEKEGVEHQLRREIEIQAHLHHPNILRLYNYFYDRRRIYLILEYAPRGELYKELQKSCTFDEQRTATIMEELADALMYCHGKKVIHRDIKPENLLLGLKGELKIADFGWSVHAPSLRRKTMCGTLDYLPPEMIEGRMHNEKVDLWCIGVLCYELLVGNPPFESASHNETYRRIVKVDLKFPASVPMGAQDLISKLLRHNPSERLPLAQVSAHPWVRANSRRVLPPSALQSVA

[5] = molecular target: Tyrosine-protein kinase receptor UFO (Homo sapiens) (UniProt P30530); assay: Inhibition of AXL at 10 uM
Chain of Tyrosine-protein kinase receptor UFO (Homo sapiens) (P30530 whole entry): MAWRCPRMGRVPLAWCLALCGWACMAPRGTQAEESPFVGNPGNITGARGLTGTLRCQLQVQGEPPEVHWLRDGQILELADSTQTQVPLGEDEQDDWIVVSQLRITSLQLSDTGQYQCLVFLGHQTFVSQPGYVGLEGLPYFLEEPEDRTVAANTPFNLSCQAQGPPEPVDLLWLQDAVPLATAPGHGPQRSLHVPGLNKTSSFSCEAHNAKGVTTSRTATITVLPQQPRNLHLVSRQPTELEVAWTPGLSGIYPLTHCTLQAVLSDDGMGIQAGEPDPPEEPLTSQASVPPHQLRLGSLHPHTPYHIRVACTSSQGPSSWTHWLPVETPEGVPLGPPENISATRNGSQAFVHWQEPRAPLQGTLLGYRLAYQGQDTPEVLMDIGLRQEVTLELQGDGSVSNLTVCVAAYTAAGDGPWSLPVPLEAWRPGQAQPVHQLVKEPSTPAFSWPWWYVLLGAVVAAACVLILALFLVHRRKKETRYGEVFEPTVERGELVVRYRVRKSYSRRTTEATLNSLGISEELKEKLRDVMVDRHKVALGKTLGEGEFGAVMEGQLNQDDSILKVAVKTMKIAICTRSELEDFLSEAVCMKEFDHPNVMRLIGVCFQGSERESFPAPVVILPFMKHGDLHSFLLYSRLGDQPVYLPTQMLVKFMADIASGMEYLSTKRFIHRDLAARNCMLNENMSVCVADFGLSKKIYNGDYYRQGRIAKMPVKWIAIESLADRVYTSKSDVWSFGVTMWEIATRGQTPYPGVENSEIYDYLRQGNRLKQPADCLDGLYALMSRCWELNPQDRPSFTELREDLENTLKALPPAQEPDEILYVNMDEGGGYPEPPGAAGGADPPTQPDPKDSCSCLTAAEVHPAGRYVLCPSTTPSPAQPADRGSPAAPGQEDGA

[6] = system: Serine/threonine-protein kinase B-raf (Homo sapiens), P15056 [V600E]; assay: Inhibition of B-Raf V600E mutant at 10 uM
[7] = molecular target: Casein kinase II subunit alpha (Homo sapiens) (UniProt P68400); assay: Inhibition of CK2alpha1 at 10 uM
Chain of Casein kinase II subunit alpha (Homo sapiens) (P68400 whole entry, looked up): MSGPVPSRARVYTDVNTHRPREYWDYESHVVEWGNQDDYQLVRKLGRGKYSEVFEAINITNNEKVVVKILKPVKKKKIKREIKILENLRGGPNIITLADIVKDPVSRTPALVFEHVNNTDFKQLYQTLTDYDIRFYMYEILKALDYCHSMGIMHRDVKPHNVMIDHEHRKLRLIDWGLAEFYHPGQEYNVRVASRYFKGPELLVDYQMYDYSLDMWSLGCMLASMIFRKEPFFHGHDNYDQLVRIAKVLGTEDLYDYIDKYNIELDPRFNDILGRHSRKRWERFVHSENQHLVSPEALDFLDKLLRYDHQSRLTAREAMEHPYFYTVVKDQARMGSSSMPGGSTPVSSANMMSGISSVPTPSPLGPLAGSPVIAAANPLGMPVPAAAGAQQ

[8] = molecular target: Focal adhesion kinase 1 (Homo sapiens) (UniProt Q05397); assay: Inhibition of FAK at 10 uM
[9] = molecular target: Insulin-like growth factor 1 receptor (Homo sapiens) (UniProt P08069); assay: Inhibition of IGF1R at 10 uM
[10] = molecular target: Insulin receptor (Homo sapiens) (UniProt P06213); assay: Inhibition of INSR at 10 uM
Chain of Insulin receptor (Homo sapiens) (P06213 28-758 limits assumed): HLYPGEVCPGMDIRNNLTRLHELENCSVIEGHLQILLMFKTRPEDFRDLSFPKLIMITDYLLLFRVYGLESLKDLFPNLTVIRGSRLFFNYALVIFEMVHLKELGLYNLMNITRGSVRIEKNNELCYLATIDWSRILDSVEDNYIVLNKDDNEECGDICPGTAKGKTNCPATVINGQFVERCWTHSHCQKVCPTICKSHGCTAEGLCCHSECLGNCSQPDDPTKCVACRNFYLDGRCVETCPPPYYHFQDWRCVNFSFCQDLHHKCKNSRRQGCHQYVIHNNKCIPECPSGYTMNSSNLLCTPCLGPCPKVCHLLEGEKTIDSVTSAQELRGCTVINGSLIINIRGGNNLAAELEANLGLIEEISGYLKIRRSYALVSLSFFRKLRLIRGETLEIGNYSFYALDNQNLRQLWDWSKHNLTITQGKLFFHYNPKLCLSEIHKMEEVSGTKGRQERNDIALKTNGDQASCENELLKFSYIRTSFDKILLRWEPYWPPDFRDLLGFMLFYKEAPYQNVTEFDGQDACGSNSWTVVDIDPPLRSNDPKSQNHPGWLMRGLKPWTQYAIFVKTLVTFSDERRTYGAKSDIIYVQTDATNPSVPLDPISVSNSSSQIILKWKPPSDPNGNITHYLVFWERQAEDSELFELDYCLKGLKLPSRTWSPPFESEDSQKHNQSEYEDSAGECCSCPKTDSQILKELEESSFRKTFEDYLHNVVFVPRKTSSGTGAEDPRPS
Chain of Insulin receptor (Homo sapiens) (P06213 763-1382 limits assumed): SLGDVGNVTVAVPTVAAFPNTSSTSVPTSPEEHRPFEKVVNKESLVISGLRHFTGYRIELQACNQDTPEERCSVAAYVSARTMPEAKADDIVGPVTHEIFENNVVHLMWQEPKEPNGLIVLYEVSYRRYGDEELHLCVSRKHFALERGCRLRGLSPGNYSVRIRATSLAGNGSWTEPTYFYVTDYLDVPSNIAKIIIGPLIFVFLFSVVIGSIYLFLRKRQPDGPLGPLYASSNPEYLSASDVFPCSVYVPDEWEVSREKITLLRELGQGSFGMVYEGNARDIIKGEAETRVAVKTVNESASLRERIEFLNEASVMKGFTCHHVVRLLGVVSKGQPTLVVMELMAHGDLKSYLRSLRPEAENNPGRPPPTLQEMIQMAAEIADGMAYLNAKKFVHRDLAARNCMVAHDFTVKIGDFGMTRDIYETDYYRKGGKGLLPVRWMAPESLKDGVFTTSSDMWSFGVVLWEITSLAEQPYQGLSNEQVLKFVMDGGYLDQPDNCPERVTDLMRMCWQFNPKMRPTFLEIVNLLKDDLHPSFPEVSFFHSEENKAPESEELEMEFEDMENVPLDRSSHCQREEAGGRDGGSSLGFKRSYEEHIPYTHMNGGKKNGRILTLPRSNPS

[11] = molecular target: Hepatocyte growth factor receptor (Homo sapiens) (UniProt P08581); assay: Inhibition of MET at 10 uM
[12] = molecular target: Serine/threonine-protein kinase PLK1 (Homo sapiens) (UniProt P53350); assay: Inhibition of PLK1 at 10 uM
Chain of Serine/threonine-protein kinase PLK1 (Homo sapiens) (P53350 whole entry): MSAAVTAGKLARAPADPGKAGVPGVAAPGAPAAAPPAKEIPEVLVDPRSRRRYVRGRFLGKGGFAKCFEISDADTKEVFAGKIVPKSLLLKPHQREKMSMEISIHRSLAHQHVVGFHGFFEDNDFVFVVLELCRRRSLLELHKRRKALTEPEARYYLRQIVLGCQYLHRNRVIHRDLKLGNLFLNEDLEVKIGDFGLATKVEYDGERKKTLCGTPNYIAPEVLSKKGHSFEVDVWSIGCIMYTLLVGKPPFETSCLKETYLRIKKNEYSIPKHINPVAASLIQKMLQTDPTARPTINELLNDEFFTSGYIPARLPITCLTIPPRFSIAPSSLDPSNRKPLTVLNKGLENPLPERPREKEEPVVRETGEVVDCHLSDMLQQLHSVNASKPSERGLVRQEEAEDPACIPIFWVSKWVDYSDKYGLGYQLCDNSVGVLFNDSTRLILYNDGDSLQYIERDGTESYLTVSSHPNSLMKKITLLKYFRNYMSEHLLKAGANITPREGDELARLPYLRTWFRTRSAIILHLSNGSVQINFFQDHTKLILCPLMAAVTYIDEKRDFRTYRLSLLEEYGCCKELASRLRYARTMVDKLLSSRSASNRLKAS

[13] = molecular target: Serine/threonine-protein kinase N1 (Homo sapiens) (UniProt Q16512); assay: Inhibition of PRK1 at 10 uM
Chain of Serine/threonine-protein kinase N1 (Homo sapiens) (Q16512 2-942 limits assumed): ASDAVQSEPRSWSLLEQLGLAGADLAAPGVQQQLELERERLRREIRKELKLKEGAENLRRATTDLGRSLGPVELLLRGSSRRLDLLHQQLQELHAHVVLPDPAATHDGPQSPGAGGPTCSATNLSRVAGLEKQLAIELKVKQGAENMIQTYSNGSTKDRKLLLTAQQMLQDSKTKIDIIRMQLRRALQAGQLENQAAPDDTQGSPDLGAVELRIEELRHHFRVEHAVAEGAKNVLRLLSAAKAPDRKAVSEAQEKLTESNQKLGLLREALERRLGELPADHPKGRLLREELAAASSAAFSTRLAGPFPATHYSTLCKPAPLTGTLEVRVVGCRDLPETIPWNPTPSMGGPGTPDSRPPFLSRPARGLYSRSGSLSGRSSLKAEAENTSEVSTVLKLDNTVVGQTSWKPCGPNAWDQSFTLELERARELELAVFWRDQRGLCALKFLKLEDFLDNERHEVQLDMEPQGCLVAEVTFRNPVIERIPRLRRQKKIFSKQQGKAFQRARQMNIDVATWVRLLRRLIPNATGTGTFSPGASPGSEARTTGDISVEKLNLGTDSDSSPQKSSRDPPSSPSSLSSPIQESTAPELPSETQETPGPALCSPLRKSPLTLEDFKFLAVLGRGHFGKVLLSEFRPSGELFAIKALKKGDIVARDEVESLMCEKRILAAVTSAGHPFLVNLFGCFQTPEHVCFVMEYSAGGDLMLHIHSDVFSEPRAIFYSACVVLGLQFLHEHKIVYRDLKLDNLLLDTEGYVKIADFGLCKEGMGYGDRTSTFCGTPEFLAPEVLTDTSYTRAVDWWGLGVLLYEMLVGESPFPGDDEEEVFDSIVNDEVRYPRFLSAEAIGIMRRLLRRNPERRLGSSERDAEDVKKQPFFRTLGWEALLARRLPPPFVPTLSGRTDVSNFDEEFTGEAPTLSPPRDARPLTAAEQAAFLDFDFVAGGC

[14] = molecular target: T2, Serine/threonine-protein kinase PLK4 (Homo sapiens) (UniProt O00444); assay: Inhibition of SAK at 10 uM
T2 sequence (whole entry): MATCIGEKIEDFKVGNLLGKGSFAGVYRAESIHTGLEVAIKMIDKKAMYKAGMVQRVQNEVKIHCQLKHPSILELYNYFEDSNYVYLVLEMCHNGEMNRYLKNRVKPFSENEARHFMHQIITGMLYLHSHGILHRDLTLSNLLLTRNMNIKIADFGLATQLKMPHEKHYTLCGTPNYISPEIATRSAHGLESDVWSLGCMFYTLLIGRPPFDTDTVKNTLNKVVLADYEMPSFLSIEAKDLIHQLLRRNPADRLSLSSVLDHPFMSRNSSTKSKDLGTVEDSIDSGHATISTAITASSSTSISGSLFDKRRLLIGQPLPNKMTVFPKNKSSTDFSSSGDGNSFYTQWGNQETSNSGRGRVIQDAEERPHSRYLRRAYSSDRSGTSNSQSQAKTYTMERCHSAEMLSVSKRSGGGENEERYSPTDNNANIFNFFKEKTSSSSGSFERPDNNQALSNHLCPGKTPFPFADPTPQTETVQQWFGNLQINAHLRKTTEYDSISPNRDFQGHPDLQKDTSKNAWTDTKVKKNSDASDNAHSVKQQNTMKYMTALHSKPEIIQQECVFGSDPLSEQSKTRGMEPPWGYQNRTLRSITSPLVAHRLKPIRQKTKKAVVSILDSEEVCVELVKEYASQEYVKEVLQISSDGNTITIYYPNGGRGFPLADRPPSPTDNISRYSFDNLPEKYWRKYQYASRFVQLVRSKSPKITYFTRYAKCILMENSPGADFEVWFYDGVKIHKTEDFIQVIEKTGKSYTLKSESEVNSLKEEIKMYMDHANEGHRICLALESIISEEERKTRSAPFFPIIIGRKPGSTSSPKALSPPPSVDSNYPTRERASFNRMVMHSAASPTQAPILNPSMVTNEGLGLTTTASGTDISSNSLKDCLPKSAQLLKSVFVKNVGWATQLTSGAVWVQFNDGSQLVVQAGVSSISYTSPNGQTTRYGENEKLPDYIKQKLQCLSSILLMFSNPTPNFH

[15] = molecular target: Proto-oncogene tyrosine-protein kinase Src (Homo sapiens) (UniProt P12931); assay: Inhibition of SRC at 10 uM
[16] = molecular target: BDNF/NT-3 growth factors receptor (Homo sapiens) (UniProt Q16620); assay: Inhibition of TRKB at 10 uM
[17] = molecular target: Vascular endothelial growth factor receptor 2 (Homo sapiens) (UniProt P35968); assay: Inhibition of VGFR2 at 10 uM
[18] = Inhibition of p38 assessed as rate of ATF-2 phosphorylation by immunosorbent non-radioactive enzyme assay; method in brief: as §1

| Compound | inhibition [1] [%] | inhibition [2] | inhibition [3] | inhibition [4] | inhibition [5] | inhibition [6] | inhibition [7] | inhibition [8] | inhibition [9] | inhibition [10] | inhibition [11] | inhibition [12] | inhibition [13] | inhibition [14] | inhibition [15] | inhibition [16] | inhibition [17] | IC50 [18] [µM] |
| --- | --- | --- | --- | --- | --- | --- | --- | --- | --- | --- | --- | --- | --- | --- | --- | --- | --- | --- |
| O=C1Cc2ccccc2Cc2cc(-c3ccccc3)ccc21 | 43 | inactive | inactive | inactive | inactive | inactive | inactive | inactive | inactive | inactive | inactive | inactive | inactive | inactive | inactive | inactive | inactive |  |
| Nc1ccc(Nc2ccc3c(c2)Cc2ccccc2CC3=O)cc1 | 15 | inactive | inactive | inactive | inactive | inactive | inactive | inactive | inactive | inactive | inactive | inactive | inactive | inactive | inactive | inactive | inactive |  |
| O=C1Cc2cc(Nc3ccccc3)ccc2Cc2ccccc21 | 47 | inactive | inactive | inactive | inactive | inactive | inactive | inactive | inactive | inactive | inactive | inactive | inactive | inactive | inactive | inactive | inactive |  |
| Nc1ccccc1Nc1ccc2c(c1)Oc1ccccc1NC2=O |  | inactive | inactive | inactive | inactive | inactive | inactive | inactive | inactive | inactive | inactive | inactive | inactive | inactive | inactive | inactive | inactive | 2.7 |
| Nc1ccccc1Nc1ccc2c(c1)CC(=O)c1ccccc1C2 |  | inactive | inactive | inactive | inactive | inactive | inactive | inactive | inactive | inactive | inactive | inactive | inactive | inactive | inactive | inactive | inactive | 2.1 |
| O=C1Cc2ccccc2Cc2cc(NCc3ccccc3)ccc21 | 9 | inactive | inactive | inactive | inactive | inactive | inactive | inactive | inactive | inactive | inactive | inactive | inactive | inactive | inactive | inactive | inactive |  |
| Nc1ccccc1Nc1ccc2c(c1)Cc1ccccc1CC2=O |  | inactive | inactive | inactive | inactive | inactive | inactive | inactive | inactive | inactive | inactive | inactive | inactive | inactive | inactive | inactive | inactive | 0.99 |

The next lines start with the values.

| inhibition [1] [%] | inhibition [2] | inhibition [3] | inhibition [4] | inhibition [5] | inhibition [6] | inhibition [7] | inhibition [8] | inhibition [9] | inhibition [10] | inhibition [11] | inhibition [12] | inhibition [13] | inhibition [14] | inhibition [15] | inhibition [16] | inhibition [17] | IC50 [18] [µM] | Compound |
| --- | --- | --- | --- | --- | --- | --- | --- | --- | --- | --- | --- | --- | --- | --- | --- | --- | --- | --- |
| 37 |  |  |  |  |  |  |  |  |  |  |  |  |  |  |  |  |  | Nc1ccccc1Nc1cccc2c1Oc1ccccc1CC2=O |
| 6 |  |  |  |  |  |  |  |  |  |  |  |  |  |  |  |  |  | O=C1Cc2ccccc2Cc2c(Nc3ccc(F)cc3F)cccc21 |
| 44 |  |  |  |  |  |  |  |  |  |  |  |  |  |  |  |  |  | O=C1Cc2ccccc2Cc2ccc(Nc3ccc(F)cc3F)cc21 |
| 36 |  |  |  |  |  |  |  |  |  |  |  |  |  |  |  |  |  | Nc1ccccc1Nc1ccc2c(c1)C(=O)Cc1ccccc1O2 |
| 25 |  |  |  |  |  |  |  |  |  |  |  |  |  |  |  |  |  | O=C1Cc2ccccc2Oc2ccc(Nc3ccccc3)cc21 |
| 32 |  |  |  |  |  |  |  |  |  |  |  |  |  |  |  |  |  | O=C1Cc2ccccc2Oc2c(Nc3ccccc3)cccc21 |
| 12 |  |  |  |  |  |  |  |  |  |  |  |  |  |  |  |  |  | O=C1Cc2ccccc2Oc2c(Nc3ccc(F)cc3F)cccc21 |
| 47 |  |  |  |  |  |  |  |  |  |  |  |  |  |  |  |  |  | O=C1Cc2ccccc2Cc2c(Nc3ccccc3)cccc21 |
| 46 |  |  |  |  |  |  |  |  |  |  |  |  |  |  |  |  |  | Nc1cc(F)ccc1Nc1ccc2c(c1)C(=O)Cc1ccccc1O2 |
